The record followed here is ChEMBL document CHEMBL5230170, “Pyridine based dual binding site aromatase (CYP19A1) inhibitors” (RSC Med Chem, 2023).

The subject of one data set is MCF7. Put plainly: Cytotoxicity against human MCF7 cells assessed as reduction in cell growth at 1 uM incubated for 48 hrs by BrdU cell proliferation assay. Format: functional, cell-based. In outline: (§1)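 48 h exposure to 1 μM, with DMSO vehicle (≤0.01%) and doxorubicin (1 μM) controls, then BrdU added for 2 h at 37 °C before fixation, DNA denaturation and colorimetric immunoassay of BrdU incorporation. Plating was 8 × 10^3 cells/well for MCF-10A and 5 × 10^3 cells/well for MDA-MB-231. Technical replicates were n = 6 for MDA-MB-231 and n = 5 for MCF-7 and MCF-10A; one-way ANOVA with Tukey's test.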

In a further data set the test system is MDA-MB-231. The experiment in a line: Cytotoxicity against human MDA-MB-231 cells assessed as reduction in cell growth at 1 uM incubated for 48 hrs by BrdU cell proliferation assay. Format: functional, cell-based. In outline: as §1
The next data set deals with MCF-10A. The experiment in a line: Cytotoxicity against human MCF-10A cells assessed as reduction in cell growth at 1 uM incubated for 48 hrs by BrdU cell proliferation assay. Format: toxicity, cell-based. The procedure, abridged: as §1
The species named for data set [1] is Homo sapiens. The experiment in a line: Selectivity index, ratio of IC50 for inhibition of CYP2D6 in human liver microsomes to IC50 for inhibition of CYP19A1 in human JEG-3 cells. Format: cell-based. The procedure, abridged:
(§2)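 The CYP isoform IC50 was measured in human liver microsomes with an isoform-specific probe substrate. […] Tritiated water was charcoal-cleared and counted, then normalised to BCA protein, in triplicate. The index is the ratio of the isoform IC50 to the CYP19A1 IC50.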
On the technique in general: Liver microsomes are a subcellular fraction often used to study metabolism.

For data set [2], the species on record is Homo sapiens. The experiment in a line: Selectivity index, ratio of IC50 for inhibition of CYP1A2 in human liver microsomes to IC50 for inhibition of CYP19A1 in human JEG-3 cells. Type of data set: cell-based. The procedure, abridged: as §2

Active and inactive are the calls of the source. No cut-off for these calls is given here.

With `CC#CCOc1ccc2cc(C(O)(c3ccc(Cl)cc3)c3cccnc3)oc2c1` (centres undefined), the result in the data set with MCF7 and in the data set with MDA-MB-231 was inactive. The Activity result with MCF-10A is on record as “Non-Toxic”.

Take `CC#CCOc1ccc2cc(C(O)(c3ccc(Br)cc3)c3cccnc3)oc2c1` (centres undefined): the Ratio IC50 in the data set filed under Homo sapiens [1] and in the data set listed under Homo sapiens [2] was 30100 throughout. Further, the outcome in the data set with MCF7 and in the data set with MDA-MB-231 was inactive. For the same molecule, in the data set with MCF-10A, the Activity entry was “Non-Toxic”.

With `CCC#CCOc1ccc2cc(C(O)(c3ccc(Br)cc3)c3cccnc3)oc2c1` (centres undefined), the result in the data set with MCF7 and with MDA-MB-231 was inactive. Also, in the data set with MCF-10A, the Activity result was “Not Active”.

Turning to `COc1ccc2cc(C(O)(c3ccc(F)cc3)c3cccnc3)oc2c1` (centres undefined), the result in the data set with MCF7 and in the data set with MDA-MB-231 was inactive. Besides, the Activity result in the data set with MCF-10A is recorded as “Non-Toxic”.

Regarding `COc1ccc2cc(C(O)(c3cccnc3)c3ccc(Cl)cc3Cl)oc2c1` (centres undefined), the result in the data set on MCF7 and with MDA-MB-231 was inactive. In addition, in the data set on MCF-10A, the Activity result is listed as “Non-Toxic”.

Regarding `COc1cccc2c1C(=O)c1c(O)c3c(c(O)c1C2=O)C[C@@](O)(C(=O)CO)C[C@@H]3O[C@H]1C[C@H](N)[C@H](O)[C@H](C)O1` [DOXORUBICIN], the outcome in the data set with MCF7 and with MDA-MB-231 was inactive. Further, the Activity entry in the data set with MCF-10A is on record as “Not Active”.

In the case of `CCC#CCOc1ccc2cc(C(O)(c3ccc(Cl)cc3)c3cccnc3)oc2c1` (centres undefined), the result in the data set on MCF7 and in the data set on MDA-MB-231 was inactive. The Activity result with MCF-10A is “Not Active”.

On to `COc1ccc2cc(C(O)(c3ccc(Br)cc3)c3cccnc3)oc2c1` (centres undefined), for which the outcome with MCF7 and in the data set with MDA-MB-231 was inactive. Also, the Activity entry with MCF-10A is “Non-Toxic”.

As to `COc1ccc2cc(C(O)(c3ccc(Cl)cc3)c3cccnc3)oc2c1` (centres undefined), the outcome in the data set with MCF7 and with MDA-MB-231 was inactive. Moreover, the Activity entry in the data set on MCF-10A is recorded as “Non-Toxic”.
